# ChEMBL document CHEMBL4689842, “EUbOPEN Chemogenomics Library wave 1” (2021)
# Test system: HEK-293T
# Test: Multiplex assay against HEK293T;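 on Population Tubulin-Different-Phenotype (%): share of the cells with healthy nuclei that show this phenotype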
# Assay type: toxicity, cell-based
# Conditions: human
# In short: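 Live cells carried four stains from seeding: Hoechst33342, BioTracker Green Microtubule Cytoskeleton Dye, MitoTracker Red and Annexin V Alexa Fluor 680. They were imaged on a CQ1 microscope at 37°C and 5% CO2 after compound addition. Using CellPathfinder machine-learning gating, cells were split into Hoechst high-intensity objects or normal cells, normal cells into healthy, pyknosed or fragmented nuclei, and pyknosed cells into mitotic or apoptotic; tubulin, mitochondrial-mass and membrane-permeability phenotypes are per cents of healthy-nucleus cells.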
# [1] = 12 h, 1 µM, compound concentration 1 uM, replicate 1
# [2] = 12 h, 1 µM, compound concentration 1 uM, replicate 2
# [3] = 12 h, 10 µM, compound concentration 10 uM, replicate 1
# [4] = 12 h, 10 µM, compound concentration 10 uM, replicate 2
# [5] = 24 h, 1 µM, compound concentration 1 uM, replicate 1
# [6] = 24 h, 1 µM, compound concentration 1 uM, replicate 2
# [7] = 24 h, 10 µM, compound concentration 10 uM, replicate 1
# [8] = 24 h, 10 µM, compound concentration 10 uM, replicate 2
# [9] = 48 h, 1 µM, compound concentration 1 uM, replicate 1
# [10] = 48 h, 1 µM, compound concentration 1 uM, replicate 2
# [11] = 48 h, 10 µM, compound concentration 10 uM, replicate 1
# [12] = 48 h, 10 µM, compound concentration 10 uM, replicate 2
compound,measurement,setting,value
Cl.N#Cc1ccc2[nH]cc(CCCCN3CCN(c4ccc5oc(C(N)=O)cc5c4)CC3)c2c1 [VILAZODONE HYDROCHLORIDE],Population Apoptotic (%),[1],53%
same,Population Healthy Nuclei (%),[1],49%
same,Population Hoechst High Intensity Objects (%),[1],9%
same,Population Membrane Permeable-Phenotype (%),[1],1%
same,Population Mitochondria Different-Phenotype (%),[1],93%
same,Population Mitotic Cells (%),[1],46%
same,Population Normal (%),[1],90%
same,Population Pyknosed Nuclei (%),[1],44%
same,Population Tubulin-Different-Phenotype (%),[1],78%
same,Total Cell Count,[1],364
same,Population Apoptotic (%),[2],20%
same,Population Fragmented Nuclei (%),[2],6%
same,Population Healthy Nuclei (%),[2],32%
same,Population Hoechst High Intensity Objects (%),[2],3%
same,Population Membrane Permeable-Phenotype (%),[2],6%
same,Population Mitochondria Different-Phenotype (%),[2],67%
same,Population Mitotic Cells (%),[2],79%
same,Population Normal (%),[2],96%
same,Population Pyknosed Nuclei (%),[2],61%
same,Population Tubulin-Different-Phenotype (%),[2],69%
same,Total Cell Count,[2],138
same,Population Apoptotic (%),[3],93%
same,Population Healthy Nuclei (%),[3],8%
same,Population Hoechst High Intensity Objects (%),[3],25%
same,Population Membrane Permeable-Phenotype (%),[3],0%
same,Population Mitochondria Different-Phenotype (%),[3],100%
same,Population Mitotic Cells (%),[3],6%
same,Population Normal (%),[3],74%
same,Population Pyknosed Nuclei (%),[3],78%
same,Population Tubulin-Different-Phenotype (%),[3],92%
same,Total Cell Count,[3],198
same,Population Apoptotic (%),[4],82%
same,Population Fragmented Nuclei (%),[4],12%
same,Population Healthy Nuclei (%),[4],16%
same,Population Hoechst High Intensity Objects (%),[4],23%
same,Population Membrane Permeable-Phenotype (%),[4],23%
same,Population Mitochondria Different-Phenotype (%),[4],84%
same,Population Mitotic Cells (%),[4],17%
same,Population Normal (%),[4],76%
same,Population Pyknosed Nuclei (%),[4],70%
same,Population Tubulin-Different-Phenotype (%),[4],96%
same,Total Cell Count,[4],199
same,Population Apoptotic (%),[5],52%
same,Population Fragmented Nuclei (%),[5],6%
same,Population Healthy Nuclei (%),[5],58%
same,Population Hoechst High Intensity Objects (%),[5],6%
same,Population Membrane Permeable-Phenotype (%),[5],3%
same,Population Mitochondria Different-Phenotype (%),[5],87%
same,Population Mitotic Cells (%),[5],47%
same,Population Normal (%),[5],93%
same,Population Pyknosed Nuclei (%),[5],34%
same,Population Tubulin-Different-Phenotype (%),[5],71%
same,Total Cell Count,[5],412
same,Population Apoptotic (%),[6],32%
same,Population Fragmented Nuclei (%),[6],5%
same,Population Healthy Nuclei (%),[6],43%
same,Population Hoechst High Intensity Objects (%),[6],5%
same,Population Membrane Permeable-Phenotype (%),[6],2%
same,Population Mitochondria Different-Phenotype (%),[6],60%
same,Population Mitotic Cells (%),[6],67%
same,Population Normal (%),[6],94%
same,Population Pyknosed Nuclei (%),[6],50%
same,Population Tubulin-Different-Phenotype (%),[6],58%
same,Total Cell Count,[6],165
same,Population Apoptotic (%),[7],98%
same,Population Fragmented Nuclei (%),[7],19%
same,Population Healthy Nuclei (%),[7],5%
same,Population Hoechst High Intensity Objects (%),[7],21%
same,Population Membrane Permeable-Phenotype (%),[7],0%
same,Population Mitochondria Different-Phenotype (%),[7],100%
same,Population Mitotic Cells (%),[7],1%
same,Population Normal (%),[7],78%
same,Population Pyknosed Nuclei (%),[7],74%
same,Population Tubulin-Different-Phenotype (%),[7],100%
same,Total Cell Count,[7],215
same,Population Apoptotic (%),[8],92%
same,Population Fragmented Nuclei (%),[8],10%
same,Population Healthy Nuclei (%),[8],12%
same,Population Hoechst High Intensity Objects (%),[8],25%
same,Population Membrane Permeable-Phenotype (%),[8],11%
same,Population Mitochondria Different-Phenotype (%),[8],94%
same,Population Mitotic Cells (%),[8],7%
same,Population Normal (%),[8],74%
same,Population Pyknosed Nuclei (%),[8],76%
same,Population Tubulin-Different-Phenotype (%),[8],94%
same,Total Cell Count,[8],186
same,Population Apoptotic (%),[9],32%
same,Population Healthy Nuclei (%),[9],75%
same,Population Hoechst High Intensity Objects (%),[9],7%
same,Population Membrane Permeable-Phenotype (%),[9],2%
same,Population Mitochondria Different-Phenotype (%),[9],51%
same,Population Mitotic Cells (%),[9],67%
same,Population Normal (%),[9],92%
same,Population Pyknosed Nuclei (%),[9],15%
same,Population Tubulin-Different-Phenotype (%),[9],57%
same,Total Cell Count,[9],639
same,Population Apoptotic (%),[10],33%
same,Population Fragmented Nuclei (%),[10],9%
same,Population Healthy Nuclei (%),[10],68%
same,Population Hoechst High Intensity Objects (%),[10],4%
same,Population Membrane Permeable-Phenotype (%),[10],6%
same,Population Mitochondria Different-Phenotype (%),[10],32%
same,Population Mitotic Cells (%),[10],66%
same,Population Normal (%),[10],95%
same,Population Pyknosed Nuclei (%),[10],22%
same,Population Tubulin-Different-Phenotype (%),[10],51%
same,Total Cell Count,[10],263
same,Population Apoptotic (%),[11],94%
same,Population Fragmented Nuclei (%),[11],27%
same,Population Healthy Nuclei (%),[11],0%
same,Population Hoechst High Intensity Objects (%),[11],16%
same,Population Membrane Permeable-Phenotype (%),[11],0%
same,Population Mitochondria Different-Phenotype (%),[11],100%
same,Population Mitotic Cells (%),[11],5%
same,Population Normal (%),[11],83%
same,Population Pyknosed Nuclei (%),[11],72%
same,Population Tubulin-Different-Phenotype (%),[11],0%
same,Total Cell Count,[11],248
same,Population Apoptotic (%),[12],95%
same,Population Fragmented Nuclei (%),[12],13%
same,Population Healthy Nuclei (%),[12],12%
same,Population Hoechst High Intensity Objects (%),[12],30%
same,Population Membrane Permeable-Phenotype (%),[12],17%
same,Population Mitochondria Different-Phenotype (%),[12],88%
same,Population Mitotic Cells (%),[12],4%
same,Population Normal (%),[12],69%
same,Population Pyknosed Nuclei (%),[12],73%
same,Population Tubulin-Different-Phenotype (%),[12],94%
same,Total Cell Count,[12],191
